Converted amounts (≈) assume the structure as drawn. The source made the active and inactive calls. The calls are words filed in the database; no cut-off is given here.
Columns and labels:
Candida albicans [1] = assay: Antifungal activity against fluconazole-resistant Candida albicans 100 after 24 hrs by serial dilution method in presence of fluconazole; type: functional
Outline: (§1)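 Tested in combination with fluconazole against each fluconazole-resistant C. albicans strain. Interaction was scored by fractional inhibitory concentration index (FICI): synergy at FICI ≤ 0.5, indifference at 0.5 < FICI ≤ 4, antagonism at FICI > 4.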

Candida albicans [2] = assay: Antifungal activity against fluconazole-sensitive Candida albicans SC5314 assessed as abnormal vacuole shape at 8 ug/ml after 8 hrs by TEM analysis; type: functional, organism-based
Outline: (§2)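 Transmission electron microscopy of C. albicans SC5314 cells exposed to 8 μg/mL for 8 h. Untreated cells and cells given fluconazole 8 μg/mL for 8 h served as controls. Cell wall layers, cytoplasmic density and vacuole shape were compared by eye.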

Candida albicans [3] = assay: Antifungal activity against fluconazole-sensitive Candida albicans SC5314 assessed as reduction in cytoplasmic density at 8 ug/ml after 8 hrs by TEM analysis; type: functional, organism-based; outline: as §2
Candida albicans [4] = assay: Antifungal activity against fluconazole-sensitive Candida albicans SC5314 assessed as change in ergosterol composition at 8 ug/ml after 24 hrs by GC-MS analysis (reference value: 90%); type: functional
Outline: (§3)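 C. albicans SC5314 exposed to 8 μg/mL for 24 h, sterols analysed by GC-MS with cholesterol internal standard; each sterol expressed as % of total sterol fraction versus no-drug control; average of three independent experiments.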

Candida albicans [5] = assay: Antifungal activity against fluconazole-sensitive Candida albicans SC5314 assessed as change in lanosterol composition at 8 ug/ml after 24 hrs by GC-MS analysis (reference value: 1.5%); type: functional; outline: as §3
Candida albicans [6] = assay: Antifungal activity against fluconazole-sensitive Candida albicans SC5314 assessed as change in sterol composition at 8 ug/ml after 24 hrs by GC-MS analysis (reference value: 8.5%); type: functional; outline: as §3
CYP3A4 = CYP3A4 (Homo sapiens, UniProt P08684); assay: Inhibition of CYP3A4 in human liver microsomes assessed as midazolam conversion to 1'-hydroxy midazolam at 2.5 uM preincubated for 10 mins followed by NADPH addition measured after 15 mins by LC-MS/MS analysis relative to control; type: ADME; conditions: probe midazolam
Sequence of CYP3A4 (P08684 whole entry): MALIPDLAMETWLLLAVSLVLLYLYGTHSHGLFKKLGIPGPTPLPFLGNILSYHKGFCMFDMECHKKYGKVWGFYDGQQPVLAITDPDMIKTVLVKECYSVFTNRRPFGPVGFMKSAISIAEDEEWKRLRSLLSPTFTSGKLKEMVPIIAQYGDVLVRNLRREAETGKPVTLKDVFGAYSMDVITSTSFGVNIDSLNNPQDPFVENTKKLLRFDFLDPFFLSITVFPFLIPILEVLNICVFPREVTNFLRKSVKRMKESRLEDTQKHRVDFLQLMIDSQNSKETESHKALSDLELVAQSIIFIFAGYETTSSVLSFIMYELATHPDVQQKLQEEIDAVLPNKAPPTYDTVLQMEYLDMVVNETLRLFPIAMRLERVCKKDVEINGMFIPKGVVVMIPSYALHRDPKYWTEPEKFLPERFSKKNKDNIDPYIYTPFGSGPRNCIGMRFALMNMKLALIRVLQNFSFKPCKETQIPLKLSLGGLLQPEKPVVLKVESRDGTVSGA

Cytochrome P450 2C9 = Cytochrome P450 2C9 (Homo sapiens, UniProt P11712); assay: Inhibition of CYP2C9 in human liver microsomes assessed as tolbutamide conversion to 4-hydroxy tolbutamide preincubated for 10 mins followed by NADPH addition measured after 15 mins by LC-MS/MS analysis; type: ADME
Sequence of Cytochrome P450 2C9 (P11712 whole entry): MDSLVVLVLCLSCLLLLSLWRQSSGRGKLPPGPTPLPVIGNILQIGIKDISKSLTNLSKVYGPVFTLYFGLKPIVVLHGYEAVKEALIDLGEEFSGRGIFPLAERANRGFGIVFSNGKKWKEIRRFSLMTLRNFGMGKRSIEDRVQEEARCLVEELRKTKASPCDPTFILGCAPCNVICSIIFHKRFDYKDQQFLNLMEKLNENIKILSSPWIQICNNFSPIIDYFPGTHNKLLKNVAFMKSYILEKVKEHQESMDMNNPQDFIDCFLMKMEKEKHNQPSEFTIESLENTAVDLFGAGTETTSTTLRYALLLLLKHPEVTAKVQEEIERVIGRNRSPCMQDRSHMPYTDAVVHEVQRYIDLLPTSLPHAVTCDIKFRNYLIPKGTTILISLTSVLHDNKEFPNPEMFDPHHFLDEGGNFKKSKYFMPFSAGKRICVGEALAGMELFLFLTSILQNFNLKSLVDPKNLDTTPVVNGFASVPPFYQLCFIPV

Cytochrome P450 3A4 = Cytochrome P450 3A4 (Homo sapiens, UniProt P08684); assay: Inhibition of CYP3A4 in human liver microsomes assessed as testosterone conversion to 6-hydroxy testosterone preincubated for 10 mins followed by NADPH addition measured after 15 mins by LC-MS/MS analysis; type: ADME
Sequence of Cytochrome P450 3A4 (P08684 whole entry): as the sequence (P08684 whole entry) above

Candida tropicalis = assay: Antifungal activity against Candida tropicalis after 7 days by serial dilution method; type: functional; conditions: 168 h
Pichia kudriavzevii = assay: Antifungal activity against Candida krusei 0710397 after 7 days by serial dilution method; type: functional; conditions: Pichia kudriavzevii, 0710397, 168 h
Candida albicans [7] = assay: Antifungal activity against fluconazole-sensitive Candida albicans SC5314 after 24 hrs by serial dilution method; type: functional; conditions: SC5314, 24 h
Cryptococcus neoformans = assay: Antifungal activity against Cryptococcus neoformans 32609 after 72 hrs by serial dilution method; type: functional; conditions: Cryptococcus neoformans, 32609, 72 h
Trichophyton rubrum = assay: Antifungal activity against Trichophyton rubrum Cmccftla after 7 days by serial dilution method; type: functional; conditions: 168 h
Nannizzia gypsea = assay: Antifungal activity against Microsporum gypseum Cmccfmza after 7 days by serial dilution method; type: functional; conditions: 168 h
WI-38 = assay: Cytotoxicity against human WI38 cells by MTT assay; type: cell-based
Candida albicans [8] = assay: Fungicidal activity against fluconazole-sensitive Candida albicans SC5314 assessed as reduction in fungi density after 24 hrs; type: functional, organism-based
Outline: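 Time-kill: C. albicans (SC5314 or 103) inoculated at 10^5 CFU/mL, untreated or with drug (2–32 μg/mL; fluconazole 32 μg/mL reference); CFU/mL counted after 0, 12, 24 and 48 h.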

Candida albicans [9] = assay: Inhibition of biofilm formation of fluconazole-sensitive Candida albicans SC5314 at 64 ug/ml after 48 hrs by XTT assay relative to control; type: functional; conditions: SC5314, 48 h
Outline: (§4)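 Biofilm formation by C. albicans SC5314 or 103 in presence of 2–64 μg/mL drug (fluconazole 64 μg/mL reference); quantified by XTT reduction as % of blank control; mean ± standard deviation of three independent experiments, ANOVA and Student t test.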

Candida albicans [10] = assay: Inhibition of biofilm formation of fluconazole-sensitive Candida albicans SC5314 after 48 hrs by XTT assay; type: functional, organism-based
Outline: (§5)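 Biofilm formation by C. albicans SC5314 was tested with compound at 2–64 μg/mL. Untreated and fluconazole 64 μg/mL controls were included. Biofilm was quantified by XTT reduction and expressed as % of untreated control. Mean ± SD of three independent experiments; ANOVA and Student t test, p<0.05.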

Candida albicans [11] = assay: Inhibition of biofilm formation of fluconazole-sensitive Candida albicans SC5314 at 4 ug/ml after 48 hrs by XTT assay relative to control; type: functional; conditions: SC5314, 48 h; outline: as §5
Candida albicans [12] = assay: Inhibition of biofilm formation of fluconazole-resistant Candida albicans 103 at 32 ug/ml after 48 hrs by XTT assay; type: functional; conditions: Candida albicans, 103, 48 h; outline: as §4
Candida albicans [13] = assay: Inhibition of hyphal growth of fluconazole-sensitive Candida albicans SC5314 assessed as appearance of pseudohyphal form at 2 ug/ml after 16 hrs by light microscopic analysis; type: functional, organism-based
Outline: (§6)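 C. albicans SC5314 was grown in RPMI 1640 at 37 °C for 16 h, without compound or with 2–8 μg/mL. A fluconazole 8 μg/mL control was included. Cell morphology (hyphae, pseudohyphae, budding yeast) was then scored by microscopy.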

Candida albicans [14] = assay: Inhibition of hyphal growth of fluconazole-sensitive Candida albicans SC5314 assessed as appearance of unicellular budding yeast form at 4 to 8 ug/ml after 16 hrs by light microscopic analysis; type: functional, organism-based; outline: as §6
Candida albicans [15] = assay: Antifungal activity against fluconazole-resistant Candida albicans 103 after 24 hrs by serial dilution method in presence of fluconazole; type: functional; outline: as §1

`Fc1ccc2c(c1)c1c(n2CCCOc2ccc(Cl)cc2)CCNC1` was tested, and the “fractional inhibitory concentration index (FICI)” value (Candida albicans [1]) was 0.252, the Activity (Candida albicans [2]) was “Active” and the Activity (Candida albicans [3]) was “Active”. The Activity (Candida albicans [4]) was 40.2%, the Activity (Candida albicans [5]) was 12.2% and the Activity (Candida albicans [6]) was 31.5%. The inhibition at 0.25 h, 2.5 µM (CYP3A4) was -10%, the IC50 (Cytochrome P450 2C9) was > 25 µM and the IC50 (Cytochrome P450 3A4) was 25 µM. It also gave an MIC80 (Candida tropicalis) of 4 µg/mL (≈ 11.1 µM), an MIC80 (Pichia kudriavzevii) of 4 µg/mL (≈ 11.1 µM) and an MIC80 (Candida albicans [7]) of 2 µg/mL (≈ 5.57 µM). It also gave an MIC80 (Cryptococcus neoformans) of 1 µg/mL (≈ 2.79 µM), an MIC80 (Trichophyton rubrum) of 2 µg/mL (≈ 5.57 µM) and an MIC80 (Nannizzia gypsea) of 1 µg/mL (≈ 2.79 µM). For the same compound, the IC50 (WI-38) was > 40 µg/mL, the Activity (Candida albicans [8]) was “Active” and the inhibition at 64 µg/mL (Candida albicans [9]) was > 80%. For the same compound, the inhibition (Candida albicans [10]) was “Dose-dependent effect”, the inhibition at 4 µg/mL (Candida albicans [11]) was > 50% and the inhibition at 32 µg/mL (Candida albicans [12]) was > 75%. The “growth inhibition (GI)” value (Candida albicans [13]) was “Active”, the “growth inhibition (GI)” value (Candida albicans [14]) was “Active” and the “fractional inhibitory concentration index (FICI)” value (Candida albicans [15]) was 0.252.
